Measurements taken from ChEMBL document CHEMBL4689842, “EUbOPEN Chemogenomics Library wave 1” (2021).

System: HEK-293T
Assay: Multiplex assay against HEK293T;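 for Population Tubulin-Different-Phenotype (%): share of the cells with healthy nuclei that show this phenotype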
Assay type: toxicity, cell-based
Details: human
Procedure, shortened: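 Live cells carried four stains from seeding: Hoechst33342, BioTracker Green Microtubule Cytoskeleton Dye, MitoTracker Red and Annexin V Alexa Fluor 680. They were imaged on a CQ1 microscope at 37°C and 5% CO2 after compound addition. Using CellPathfinder machine-learning gating, cells were split into Hoechst high-intensity objects or normal cells, normal cells into healthy, pyknosed or fragmented nuclei, and pyknosed cells into mitotic or apoptotic; tubulin, mitochondrial-mass and membrane-permeability phenotypes are per cents of healthy-nucleus cells.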

[1] = 12 h, 1 µM, compound concentration 1 uM, replicate 1
[2] = 12 h, 1 µM, compound concentration 1 uM, replicate 2
[3] = 12 h, 10 µM, compound concentration 10 uM, replicate 1
[4] = 12 h, 10 µM, compound concentration 10 uM, replicate 2
[5] = 24 h, 1 µM, compound concentration 1 uM, replicate 1
[6] = 24 h, 1 µM, compound concentration 1 uM, replicate 2
[7] = 24 h, 10 µM, compound concentration 10 uM, replicate 1
[8] = 24 h, 10 µM, compound concentration 10 uM, replicate 2
[9] = 48 h, 1 µM, compound concentration 1 uM, replicate 1
[10] = 48 h, 1 µM, compound concentration 1 uM, replicate 2
[11] = 48 h, 10 µM, compound concentration 10 uM, replicate 1
[12] = 48 h, 10 µM, compound concentration 10 uM, replicate 2

## CC(Cc1ccc(O)c(O)c1)C(C)Cc1ccc(O)c(O)c1 (stereo unspecified) [NORDIHYDROGUAIARETIC ACID]
[1]
  Population Apoptotic (%): 42%
  Population Fragmented Nuclei (%): 12%
  Population Healthy Nuclei (%): 34%
  Population Hoechst High Intensity Objects (%): 16%
  Population Mitochondria Different-Phenotype (%): 81%
  Population Mitotic Cells (%): 57%
  Population Normal (%): 83%
  Population Pyknosed Nuclei (%): 52%
  Population Tubulin-Different-Phenotype (%): 6%
  Total Cell Count: 150
[2]
  Population Apoptotic (%): 8%
  Population Fragmented Nuclei (%): 6%
  Population Healthy Nuclei (%): 36%
  Population Hoechst High Intensity Objects (%): 5%
  Population Membrane Permeable-Phenotype (%): 2%
  Population Mitochondria Different-Phenotype (%): 28%
  Population Mitotic Cells (%): 91%
  Population Normal (%): 94%
  Population Pyknosed Nuclei (%): 57%
  Population Tubulin-Different-Phenotype (%): 11%
  Total Cell Count: 194
[3]
  Population Apoptotic (%): 33%
  Population Fragmented Nuclei (%): 12%
  Population Healthy Nuclei (%): 49%
  Population Hoechst High Intensity Objects (%): 15%
  Population Membrane Permeable-Phenotype (%): 3%
  Population Mitochondria Different-Phenotype (%): 71%
  Population Mitotic Cells (%): 66%
  Population Normal (%): 84%
  Population Pyknosed Nuclei (%): 37%
  Population Tubulin-Different-Phenotype (%): 2%
  Total Cell Count: 211
[4]
  Population Apoptotic (%): 11%
  Population Fragmented Nuclei (%): 6%
  Population Healthy Nuclei (%): 55%
  Population Hoechst High Intensity Objects (%): 4%
  Population Membrane Permeable-Phenotype (%): 1%
  Population Mitochondria Different-Phenotype (%): 14%
  Population Mitotic Cells (%): 88%
  Population Normal (%): 95%
  Population Pyknosed Nuclei (%): 38%
  Population Tubulin-Different-Phenotype (%): 0%
  Total Cell Count: 254
[5]
  Population Apoptotic (%): 35%
  Population Fragmented Nuclei (%): 12%
  Population Healthy Nuclei (%): 42%
  Population Hoechst High Intensity Objects (%): 12%
  Population Membrane Permeable-Phenotype (%): 1%
  Population Mitochondria Different-Phenotype (%): 46%
  Population Mitotic Cells (%): 64%
  Population Normal (%): 87%
  Population Pyknosed Nuclei (%): 45%
  Population Tubulin-Different-Phenotype (%): 15%
  Total Cell Count: 156
[6]
  Population Apoptotic (%): 18%
  Population Fragmented Nuclei (%): 5%
  Population Healthy Nuclei (%): 48%
  Population Hoechst High Intensity Objects (%): 3%
  Population Membrane Permeable-Phenotype (%): 6%
  Population Mitochondria Different-Phenotype (%): 11%
  Population Mitotic Cells (%): 81%
  Population Normal (%): 96%
  Population Pyknosed Nuclei (%): 46%
  Population Tubulin-Different-Phenotype (%): 12%
  Total Cell Count: 212
[7]
  Population Apoptotic (%): 27%
  Population Fragmented Nuclei (%): 17%
  Population Healthy Nuclei (%): 39%
  Population Hoechst High Intensity Objects (%): 7%
  Population Membrane Permeable-Phenotype (%): 0%
  Population Mitochondria Different-Phenotype (%): 50%
  Population Mitotic Cells (%): 72%
  Population Normal (%): 92%
  Population Pyknosed Nuclei (%): 42%
  Population Tubulin-Different-Phenotype (%): 7%
  Total Cell Count: 192
[8]
  Population Apoptotic (%): 16%
  Population Fragmented Nuclei (%): 8%
  Population Healthy Nuclei (%): 58%
  Population Hoechst High Intensity Objects (%): 3%
  Population Membrane Permeable-Phenotype (%): 1%
  Population Mitochondria Different-Phenotype (%): 4%
  Population Mitotic Cells (%): 83%
  Population Normal (%): 96%
  Population Pyknosed Nuclei (%): 32%
  Population Tubulin-Different-Phenotype (%): 1%
  Total Cell Count: 255
[9]
  Population Apoptotic (%): 21%
  Population Fragmented Nuclei (%): 11%
  Population Healthy Nuclei (%): 68%
  Population Hoechst High Intensity Objects (%): 8%
  Population Membrane Permeable-Phenotype (%): 5%
  Population Mitochondria Different-Phenotype (%): 19%
  Population Mitotic Cells (%): 78%
  Population Normal (%): 91%
  Population Pyknosed Nuclei (%): 20%
  Population Tubulin-Different-Phenotype (%): 14%
  Total Cell Count: 223
[10]
  Population Apoptotic (%): 14%
  Population Fragmented Nuclei (%): 7%
  Population Healthy Nuclei (%): 69%
  Population Hoechst High Intensity Objects (%): 5%
  Population Membrane Permeable-Phenotype (%): 7%
  Population Mitochondria Different-Phenotype (%): 1%
  Population Mitotic Cells (%): 85%
  Population Normal (%): 94%
  Population Pyknosed Nuclei (%): 23%
  Population Tubulin-Different-Phenotype (%): 16%
  Total Cell Count: 312
[11]
  Population Apoptotic (%): 21%
  Population Fragmented Nuclei (%): 21%
  Population Healthy Nuclei (%): 50%
  Population Hoechst High Intensity Objects (%): 11%
  Population Membrane Permeable-Phenotype (%): 7%
  Population Mitochondria Different-Phenotype (%): 5%
  Population Mitotic Cells (%): 78%
  Population Normal (%): 88%
  Population Pyknosed Nuclei (%): 28%
  Population Tubulin-Different-Phenotype (%): 3%
  Total Cell Count: 187
[12]
  Population Apoptotic (%): 14%
  Population Fragmented Nuclei (%): 7%
  Population Healthy Nuclei (%): 67%
  Population Hoechst High Intensity Objects (%): 4%
  Population Membrane Permeable-Phenotype (%): 5%
  Population Mitochondria Different-Phenotype (%): 1%
  Population Mitotic Cells (%): 85%
  Population Normal (%): 95%
  Population Pyknosed Nuclei (%): 25%
  Population Tubulin-Different-Phenotype (%): 1%
  Total Cell Count: 280
